Source: ChEMBL document CHEMBL2146357, “Cellular zwitterionic metabolite analogs simultaneously enhance reaction rate, thermostability, salt tolerance, and substrate specificity of α-glucosidase” (Bioorg Med Chem, 2011)
Activity calls are given as the source filed them. The calls are words filed in the database; no cut-off is given here.

How the values were obtained:
[1] = system: Geobacillus stearothermophilus; test: Activity of Bacillus stearothermophilus alpha-glucosidase assessed as production of p-nitrophenol using p-nitrophenyl-alpha-D-glucopyranoside as substrate at 50 mM after 3 mins by spectrophotometer
In short: (§1)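 B. stearothermophilus α-glucosidase at 2.5 × 10^-5 mg/mL in 0.1 M phosphate buffer pH 7.0 with 2.0 mM p-nitrophenyl-α-D-glucopyranoside and 0–1000 mM solute, 37 °C. Release of p-nitrophenol followed at 405 nm. Initial slopes converted to velocities (ε 10900 cm^-1 M^-1), averaged over five runs. Activity = initial velocity with solute divided by initial velocity without solute.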

Saccharomyces cerevisiae [2] = test: Activity of commercial yeast alpha-glucosidase assessed as production of p-nitrophenol using p-nitrophenyl-alpha-D-glucopyranoside as substrate at 50 mM after 3 mins by spectrophotometer
In short: (§2)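 Enzymes were α-glucosidase from S. cerevisiae or from yeast at 2.5 × 10^-5 mg/mL, with 2.0 mM substrate and 0 or 50 mM solute in 100 mM phosphate pH 7.0 at 37 °C. p-Nitrophenol formation was read at 405 nm. Initial velocities (average of five) were expressed as the ratio of the value with solute to the value without solute.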

[3] = system: Geobacillus stearothermophilus; test: Activity of Bacillus stearothermophilus alpha-glucosidase activity assessed as production of p-nitrophenol using p-nitrophenyl-alpha-D-glucopyranoside as substrate at 1000 mM after 3 mins by spectrophotometer; in short: as §1
[4] = system: Geobacillus stearothermophilus; test: Thermostabilization of Bacillus stearothermophilus alpha-glucosidase at 50 mM
In short: (§3)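 Optimum conditions were scanned with 0 or 50 mM solute, 2.5 × 10^-5 mg/mL B. stearothermophilus α-glucosidase and 2.0 mM substrate in 0.10 M phosphate. pH was varied from 6.4 to 7.9, NaCl from 0 to 2.5 M, and temperature was also varied. Activity was read as p-nitrophenol release at 405 nm.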

Saccharomyces cerevisiae [5] = test: Activity of Saccharomyces cerevisiae alpha-glucosidase assessed as production of p-nitrophenol using p-nitrophenyl-alpha-D-glucopyranoside as substrate at 50 mM after 3 mins by spectrophotometer; in short: as §2
[6] = system: Geobacillus stearothermophilus; test: Effect on optimum pH of Bacillus stearothermophilus alpha-glucosidase at 50 mM; in short: as §3
[7] = system: Geobacillus stearothermophilus; test: Enhancement of NaCl salt tolerance at Bacillus stearothermophilus alpha-glucosidase at 50 mM; in short: as §3
[8] = system: Geobacillus stearothermophilus; test: Activity of Bacillus stearothermophilus alpha-glucosidase activity assessed as production of p-nitrophenol using p-nitrophenyl-alpha-D-glucopyranoside as substrate at 200 mM after 3 mins by spectrophotometer; in short: as §1
[9] = system: Geobacillus stearothermophilus; test: Activity of Bacillus stearothermophilus alpha-glucosidase activity assessed as production of p-nitrophenol using p-nitrophenyl-alpha-D-glucopyranoside as substrate at 800 mM after 3 mins by spectrophotometer; in short: as §1
[10] = system: Geobacillus stearothermophilus; test: Increase of Bacillus stearothermophilus alpha-glucosidase activity assessed as production of p-nitrophenol using p-nitrophenyl-alpha-D-glucopyranoside as substrate at 50 mM after 3 mins by spectrophotometer; in short: as §1
[11] = molecular target: Intestinal-type alkaline phosphatase (Bos taurus) (UniProt P19111); test: Increase of calf intestine alkaline phosphatase activity assessed as production of p-nitrophenol using p-nitrophenylphosphate as substrate at 50 mM after 3 mins by spectrophotometer
In short: (§4)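 Almond β-glucosidase or calf-intestine alkaline phosphatase, each at 2.5 × 10^-5 mg/mL, was incubated with 2.0 mM substrate and 0 or 50 mM solute in 0.10 M phosphate pH 7.0 at 37 °C. p-Nitrophenol production was followed over incubation time by absorbance at 405 nm.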

Prunus dulcis = test: Increase of almond beta-glucosidase activity assessed as production of p-nitrophenol using p-nitrophenyl-beta-D-glucopyranoside as substrate at 50 mM after 3 mins by spectrophotometer; in short: as §4
[12] = system: Geobacillus stearothermophilus; test: Increase of Bacillus stearothermophilus alpha-glucosidase activity assessed as fold increase in reaction initial velocity using p-nitrophenyl-alpha-D-mannopyranoside as substrate at 750 mM after 3 mins by spectrophotometer relative to control
In short: (§5)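 Enzyme: B. stearothermophilus α-glucosidase, 2.5 × 10^-5 mg/mL, with 2.0 mM substrate (p-nitrophenyl α-D-glucoside, β-D-glucoside, α-D-galactoside or α-D-mannoside) and 0, 50 or 750 mM solute in 100 mM phosphate pH 7.0 at 37 °C. Initial velocities came from A405 slopes (five measurements). Results given as v(presence)/v(absence).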

[13] = system: Geobacillus stearothermophilus; test: Increase of Bacillus stearothermophilus alpha-glucosidase activity assessed as fold increase in reaction initial velocity using p-nitrophenyl-beta-D-glucopyranoside as substrate at 50 mM after 3 mins by spectrophotometer relative to control; in short: as §5
[14] = system: Geobacillus stearothermophilus; test: Activity of Bacillus stearothermophilus alpha-glucosidase activity assessed as production of p-nitrophenol using p-nitrophenyl-alpha-D-glucopyranoside as substrate at > 50 mM after 3 mins by spectrophotometer; in short: as §1
[15] = system: Geobacillus stearothermophilus; test: Increase of Bacillus stearothermophilus alpha-glucosidase activity at 30 mM after 3 mins by spectrophotometer relative to control; in short: as §1
Saccharomyces cerevisiae [16] = test: Increase of commercial yeast alpha-glucosidase activity assessed as production of p-nitrophenol using p-nitrophenyl-alpha-D-glucopyranoside as substrate at 50 mM after 3 mins by spectrophotometer; in short: as §2
[17] = system: Geobacillus stearothermophilus; test: Increase of Bacillus stearothermophilus alpha-glucosidase activity assessed as fold increase in reaction initial velocity using p-nitrophenyl-alpha-D-mannopyranoside as substrate at 50 mM after 3 mins by spectrophotometer relative to control; in short: as §5
[18] = system: Geobacillus stearothermophilus; test: Increase of Bacillus stearothermophilus alpha-glucosidase activity assessed as fold increase in reaction initial velocity using p-nitrophenyl-beta-D-glucopyranoside as substrate at 750 mM after 3 mins by spectrophotometer relative to control; in short: as §5
[19] = system: Geobacillus stearothermophilus; test: Activity of Bacillus stearothermophilus alpha-glucosidase activity assessed as production of p-nitrophenol using p-nitrophenyl-alpha-D-glucopyranoside as substrate at 30 to 50 mM after 3 mins by spectrophotometer; in short: as §1
[20] = system: Geobacillus stearothermophilus; test: Increase of Bacillus stearothermophilus alpha-glucosidase activity assessed as fold increase in reaction initial velocity using p-nitrophenyl-alpha-D-galactopyranoside as substrate at 750 mM after 3 mins by spectrophotometer relative to control; in short: as §5
[21] = system: Geobacillus stearothermophilus; test: Activity of Bacillus stearothermophilus alpha-glucosidase assessed as increase in urea concentration for enzyme deformation using p-nitrophenyl-alpha-D-glucopyranoside as substrate at 50 mM after 3 mins by spectrophotometer
[22] = system: Geobacillus stearothermophilus; test: Increase of Bacillus stearothermophilus alpha-glucosidase activity assessed as fold increase in reaction initial velocity using p-nitrophenyl-alpha-D-glucopyranoside as substrate at 750 mM after 3 mins by spectrophotometer relative to control; in short: as §5
Saccharomyces cerevisiae [23] = test: Increase of Saccharomyces cerevisiae alpha-glucosidase activity assessed as production of p-nitrophenol using p-nitrophenyl-alpha-D-glucopyranoside as substrate at 50 mM after 3 mins by spectrophotometer; in short: as §2
[24] = system: Geobacillus stearothermophilus; test: Increase of Bacillus stearothermophilus alpha-glucosidase activity assessed as fold increase in reaction initial velocity using p-Nitrophenyl-alpha-D-glucopyranoside as substrate at 50 mM after 3 mins by spectrophotometer relative to control; in short: as §5
[25] = system: Geobacillus stearothermophilus; test: Increase of Bacillus stearothermophilus alpha-glucosidase activity assessed as fold increase in reaction initial velocity using p-nitrophenyl-alpha-D-galactopyranoside as substrate at 50 mM after 3 mins by spectrophotometer relative to control; in short: as §5

Intestinal-type alkaline phosphatase (Bos taurus), sequence (P19111 20-506 limits assumed): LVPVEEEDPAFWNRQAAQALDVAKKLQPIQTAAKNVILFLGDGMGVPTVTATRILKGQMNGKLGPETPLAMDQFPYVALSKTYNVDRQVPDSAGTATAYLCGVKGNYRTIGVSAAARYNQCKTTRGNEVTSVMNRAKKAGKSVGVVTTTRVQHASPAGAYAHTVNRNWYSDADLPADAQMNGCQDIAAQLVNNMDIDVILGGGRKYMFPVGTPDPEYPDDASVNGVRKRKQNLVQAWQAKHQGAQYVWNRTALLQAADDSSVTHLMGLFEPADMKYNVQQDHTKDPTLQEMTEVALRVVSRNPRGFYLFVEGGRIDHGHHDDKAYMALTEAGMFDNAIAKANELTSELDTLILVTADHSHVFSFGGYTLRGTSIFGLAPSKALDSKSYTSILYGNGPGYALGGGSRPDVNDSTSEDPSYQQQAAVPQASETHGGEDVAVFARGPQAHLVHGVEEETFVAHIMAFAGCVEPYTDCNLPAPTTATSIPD

| Compound | Activity [1] | Activity (Saccharomyces cerevisiae [2]) | Activity (Saccharomyces cerevisiae [5]) | also measured |
| --- | --- | --- | --- | --- |
| C[N+](C)(C)CC(=O)O | inactive | inactive | inactive | Activity [3]: inactive; Activity [4]: Active; Activity [6]: inactive; Activity [7]: Active |
| C[N+](C)(CC[N+](C)(C)CC(=O)[O-])CC(=O)[O-] | inactive | inactive | inactive | – |
| CCC[N+](CCC)(CCC)CC(=O)[O-] | Active | Active | Active | Activity [8]: Active |
| CC[N+](CC)(CC)CC(=O)[O-] | Active | inactive | inactive | Activity [9]: Active |
| CCCC[N+](CCCC)(CCCC)CC(=O)[O-] | Active | Active | Active | Activity [10]: Active; Activity [11]: Active; Activity (Prunus dulcis): Active; fold change (FC) [12]: 0.6; fold change (FC) [13]: 0.8; Activity [14]: Active; fold change (FC) [15]: 2.1; Activity [4]: Active; Activity (Saccharomyces cerevisiae [16]): Active; fold change (FC) [17]: 0.9; Activity [6]: inactive; Activity [7]: Active; fold change (FC) [18]: 0.5; Activity [19]: Active; fold change (FC) [20]: 0.8; Activity [21]: Active; fold change (FC) [22]: 0.8; Activity (Saccharomyces cerevisiae [23]): Active; fold change (FC) [24]: 2.5; fold change (FC) [25]: 0.8 |
| OCC(O)CO | inactive | inactive | inactive | – |
| C[N+](C)(C)CCCC(=O)[O-] | inactive | inactive | inactive | – |
| C[N+]1(CC(=O)[O-])CCOCC1 | Active | inactive | inactive | – |
| C[N+](C)(C)CCCCCC(=O)[O-] | inactive | inactive | inactive | – |
| OC[C@@H](O)[C@@H](O)[C@H](O)[C@@H](O)CO | inactive | inactive | inactive | – |
| O[C@H]1[C@H](O)[C@@H](O)[C@H](O)[C@@H](O)[C@H]1O | inactive | inactive | inactive | – |
| C[N+]1(CC(=O)[O-])CCCCC1 | Active | inactive | inactive | – |
